Data published in ChEMBL document CHEMBL1141332, “Cytotoxic metabolites from an Indonesian sponge Lendenfeldia sp” (J Nat Prod, 2007).
Where “and” joins values, the source holds several entries; their conditions need not be identical. Equal values may be shown once.

Columns and labels:
OVCAR-4 = assay: Cytotoxicity against human OVCAR4 cells; type: functional; conditions: for CC50: read-out: Log LC50 (the source's name) (converted); for TGI: read-out: Log TGI (converted)
T47D [1] = assay: Cytotoxicity against human T47D cells; type: functional; conditions: for TGI: read-out: Log TGI (converted)
K562 = assay: Cytotoxicity against human K562 cells; type: functional; conditions: for CC50: read-out: Log LC50 (the source's name) (converted); for TGI: read-out: Log TGI (converted)
A498 = assay: Cytotoxicity against human A498 cells; type: functional; conditions: for TGI: read-out: Log TGI (converted)
ACHN = assay: Cytotoxicity against human ACHN cells; type: functional; conditions: for TGI: read-out: Log TGI (converted)
HL-60 = assay: Cytotoxicity against human HL60 cells; type: functional; conditions: for TGI: read-out: Log TGI (converted); for CC50: read-out: Log LC50 (the source's name) (converted)
Malme-3M = assay: Cytotoxicity against human MALME-3M cells; type: functional; conditions: for CC50: read-out: Log LC50 (the source's name) (converted); for TGI: read-out: Log TGI (converted)
CCRF-CEM = assay: Cytotoxicity against human CCRF-CEM cells; type: functional; conditions: for TGI: read-out: Log TGI (converted)
COLO 205 = assay: Cytotoxicity against human COLO205 cells; type: functional; conditions: for CC50: read-out: Log LC50 (the source's name) (converted); for TGI: read-out: Log TGI (converted)
DU-145 = assay: Cytotoxicity against human DU145 cells; type: functional; conditions: for TGI: read-out: Log TGI (converted)
NCI-H522 = assay: Cytotoxicity against human NCI-H522 cells; type: functional; conditions: for CC50: read-out: Log LC50 (the source's name) (converted); for TGI: read-out: Log TGI (converted)
MCF7 = assay: Cytotoxicity against human MCF7 cells; type: functional; conditions: for TGI: read-out: Log TGI (converted)
SR = assay: Cytotoxicity against human SR cells; type: functional; conditions: for CC50: read-out: Log LC50 (the source's name) (converted); for TGI: read-out: Log TGI (converted)
MDA-MB-231 [2] = assay: Inhibition of human MDA-MB-231 cells assessed as cell viability under hypoxic condition after 48 hrs; type: functional, cell-based; conditions: MDA-MB-231, 48 h
Summary of the method: (§1)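 Neutral Red proliferation/viability assay on T47D or MDA-MB-231 cells kept in DMEM/F12 with 10% FCS at 37 °C under 5% CO2, with 48 h compound exposure. Read-out was OD540, and % inhibition = 1 − OD540(treated)/OD540(control). IC50 was derived from the concentration–response data.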

T47D [3] = assay: Inhibition of human T47D cells assessed as cell viability under normoxic condition after 48 hrs; type: functional, cell-based; summary of the method: as §1
MDA-MB-231 [4] = assay: Inhibition of human MDA-MB-231 cells assessed as cell viability under normoxic condition after 48 hrs; type: functional, cell-based; conditions: MDA-MB-231, 48 h; summary of the method: as §1
[5] = target: T1, Hypoxia inducible factors; HIF-1-alpha, HIF-2-alpha (Homo sapiens, UniProt Q16665+Q99814); assay: Inhibition of HIF1 activity in human T47D cells by cell based reporter assay
Summary of the method: (§2)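 T47D cells grown in DMEM/F12 with glutamine, 10% FCS and penicillin/streptomycin at 37 °C under 5% CO2, then transiently transfected with the pHRE-TK-Luc reporter. Compounds from DMSO stocks were tested at half-log concentrations for 16 h, with luciferase read-out. IC50 was taken from curve fits of triplicate experiments.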

T47D [6] = assay: Inhibition of human T47D cells assessed as cell viability under hypoxic condition after 48 hrs; type: functional, cell-based; summary of the method: as §1
[7] = target: T1, Hypoxia inducible factors; HIF-1-alpha, HIF-2-alpha; assay: Inhibition of 1, 10-phenanthroline-induced HIF1 activity in human T47D cells by cell based reporter assay; summary of the method: as §2
CAKI-1 = assay: Cytotoxicity against human CAKI1 cells; type: functional; conditions: for TGI: read-out: Log TGI (converted)
T47D [8] = assay: Cell viability of human T47D cells under hypoxic condition after 16 hrs; type: functional, cell-based

CC(=O)O[C@H]1C[C@H]2[C@@](C)(CC[C@H]3C(C)(C)CCC[C@@]32CO)[C@@H]2CC=C(C(C)=O)[C@H](C=O)[C@@]12C
GI50 (OVCAR-4): 0.575 µM | CC50 (OVCAR-4): 5.01 µM | TGI (OVCAR-4): 1.91 µM | GI50 (T47D [1]): 1.02 µM | LC50 (T47D [1]): 8.91 µM | TGI (T47D [1]): 3.02 µM | GI50 (K562): 2.19 µM | CC50 (K562): 30.2 µM | TGI (K562): 7.76 µM | GI50 (A498): 1.48 µM | LC50 (A498): 5.89 µM | TGI (A498): 2.95 µM | GI50 (ACHN): 0.282 µM | LC50 (ACHN): 3.24 µM | TGI (ACHN): 1.07 µM | GI50 (HL-60; Homo sapiens, HL-60): 0.17 µM | TGI (HL-60): 0.537 µM and 2.63 µM | GI50 (Malme-3M): 1.29 µM | CC50 (Malme-3M): 5.89 µM | TGI (Malme-3M): 2.75 µM | GI50 (CCRF-CEM): 0.347 µM | LC50 (CCRF-CEM): 4.47 µM | TGI (CCRF-CEM): 1.17 µM | GI50 (COLO 205): 0.295 µM | CC50 (COLO 205): 4.37 µM | TGI (COLO 205): 1.32 µM | GI50 (DU-145): 0.457 µM | LC50 (DU-145): 3.98 µM | TGI (DU-145): 1.58 µM | GI50 (NCI-H522): 1.05 µM | CC50 (NCI-H522): 6.46 µM | TGI (NCI-H522): 2.57 µM | GI50 (MCF7): 0.776 µM | LC50 (MCF7): 25.7 µM | TGI (MCF7): 3.47 µM | GI50 (SR): 0.288 µM | CC50 (SR): 3.72 µM | TGI (SR): 0.759 µM

CC(=O)C1=CC[C@H]2[C@]3(C)CC[C@H]4C(C)(C)CCC[C@]4(C(=O)O)[C@H]3CC(=O)[C@]2(C)[C@H]1C=O
GI50 (OVCAR-4): 0.813 µM | CC50 (OVCAR-4): 56.2 µM | TGI (OVCAR-4): 4.68 µM | GI50 (T47D [1]): 1.17 µM | LC50 (T47D [1]): 85.1 µM | TGI (T47D [1]): 6.61 µM | GI50 (K562): 2.04 µM | CC50 (K562): 20.9 µM | TGI (K562): 5.01 µM | GI50 (A498): 1.12 µM | LC50 (A498): 15.8 µM | TGI (A498): 3.63 µM | IC50 (MDA-MB-231 [2]): 1.5 µM | GI50 (ACHN): 0.479 µM | LC50 (ACHN): 4.17 µM | TGI (ACHN): 1.7 µM | GI50 (HL-60; Homo sapiens, HL-60): 0.282 µM | CC50 (HL-60; Homo sapiens, HL-60): 6.31 µM | TGI (HL-60; Homo sapiens, HL-60): 1.38 µM | GI50 (Malme-3M): 1.62 µM | CC50 (Malme-3M): 6.76 µM | TGI (Malme-3M): 3.31 µM | IC50 (T47D [3]): 1.4 µM | IC50 (MDA-MB-231 [4]): 1.4 µM | IC50 [5]: 0.64 µM | GI50 (COLO 205): 0.794 µM | CC50 (COLO 205): 7.41 µM | TGI (COLO 205): 2.57 µM | IC50 (T47D [6]): 1.9 µM | GI50 (DU-145): 1.32 µM | LC50 (DU-145): 5.5 µM | TGI (DU-145): 2.69 µM | IC50 [7]: 0.5 µM | GI50 (CAKI-1): 0.646 µM | LC50 (CAKI-1): 12.9 µM | TGI (CAKI-1): 2.45 µM | IC50 (T47D [8]): 3.3 µM | GI50 (NCI-H522): 1.74 µM | CC50 (NCI-H522): 11.2 µM | TGI (NCI-H522): 4.17 µM | GI50 (MCF7): 0.813 µM | LC50 (MCF7): 51.3 µM | TGI (MCF7): 9.33 µM | GI50 (SR): 0.457 µM | CC50 (SR): 6.76 µM | TGI (SR): 1.86 µM

CC1OC(=O)[C@H]2[C@H]1[C@@H](O)C[C@H]1[C@]3(C)CC[C@H]4C(C)(C)CCC[C@]4(C)[C@H]3C[C@@H](O)[C@]21C (some centres not stated)
GI50 (OVCAR-4): 20.9 µM | CC50 (OVCAR-4): > 100 µM | TGI (OVCAR-4): 60.3 µM | GI50 (T47D [1]): 24.5 µM | LC50 (T47D [1]): > 100 µM | TGI (T47D [1]): 63.1 µM | GI50 (K562): 29.5 µM | CC50 (K562): > 100 µM | TGI (K562): 55 µM | GI50 (A498): 18.6 µM | LC50 (A498): 72.4 µM | TGI (A498): 37.2 µM | IC50 (MDA-MB-231 [2]): 5.4 µM | GI50 (ACHN): 18.2 µM | LC50 (ACHN): 56.2 µM | TGI (ACHN): 31.6 µM | GI50 (HL-60; Homo sapiens, HL-60): 11.7 µM | CC50 (HL-60; Homo sapiens, HL-60): > 100 µM | TGI (HL-60; Homo sapiens, HL-60): 36.3 µM | GI50 (Malme-3M): 26.9 µM | CC50 (Malme-3M): 91.2 µM | TGI (Malme-3M): 50.1 µM | IC50 (T47D [3]): 4.7 µM | IC50 (MDA-MB-231 [4]): 4.9 µM | IC50 [5]: 3.5 µM | GI50 (COLO 205): 15.8 µM | CC50 (COLO 205): 66.1 µM | TGI (COLO 205): 32.4 µM | IC50 (T47D [6]): 5.3 µM | GI50 (DU-145): 17 µM | LC50 (DU-145): 72.4 µM | TGI (DU-145): 34.7 µM | IC50 [7]: 2.4 µM | GI50 (CAKI-1): 30.9 µM | LC50 (CAKI-1): > 100 µM | TGI (CAKI-1): 56.2 µM | IC50 (T47D [8]): 6.7 µM | GI50 (NCI-H522): 19.5 µM | CC50 (NCI-H522): 77.6 µM | TGI (NCI-H522): 38.9 µM | GI50 (MCF7): 34.7 µM | LC50 (MCF7): > 100 µM | TGI (MCF7): > 100 µM | GI50 (SR): 8.51 µM | CC50 (SR): > 100 µM | TGI (SR): 35.5 µM

CC(=O)O[C@@H]1C[C@H]2[C@]3(C)CC[C@H]4C(C)(C)CCC[C@]4(C)[C@H]3C[C@H](O)[C@]2(C)[C@@H](C=O)[C@@H]1C(C)=O [SCALARHERBACIN A]
GI50 (OVCAR-4): 0.912 µM | CC50 (OVCAR-4): 6.61 µM | TGI (OVCAR-4): 2.51 µM | GI50 (T47D [1]): 0.832 µM | LC50 (T47D [1]): 25.1 µM | TGI (T47D [1]): 3.55 µM | GI50 (K562): 1.74 µM | CC50 (K562): 7.76 µM | TGI (K562): 3.72 µM | GI50 (A498): 1.82 µM | LC50 (A498): 6.76 µM | TGI (A498): 3.47 µM | GI50 (ACHN): 0.457 µM | LC50 (ACHN): 3.98 µM | TGI (ACHN): 1.55 µM | GI50 (HL-60; Homo sapiens, HL-60): 1.32 µM | CC50 (HL-60; Homo sapiens, HL-60): 8.51 µM | TGI (HL-60; Homo sapiens, HL-60): 3.39 µM | GI50 (Malme-3M): 1.95 µM | TGI (Malme-3M): 3.89 µM | GI50 (CCRF-CEM): 0.676 µM | LC50 (CCRF-CEM): 6.46 µM | TGI (CCRF-CEM): 2.24 µM | GI50 (COLO 205): 0.537 µM | CC50 (COLO 205): 5.25 µM | TGI (COLO 205): 1.86 µM | GI50 (DU-145): 1.23 µM | LC50 (DU-145): 5.13 µM | TGI (DU-145): 2.51 µM | GI50 (NCI-H522): 1.86 µM | CC50 (NCI-H522): 7.59 µM | TGI (NCI-H522): 3.72 µM | GI50 (MCF7): 1.82 µM | LC50 (MCF7): 70.8 µM | TGI (MCF7): 6.17 µM | GI50 (SR): 0.282 µM | TGI (SR): 1.15 µM
